This is an account of results in ChEMBL document CHEMBL1212862, “Role of 2',6'-dimethyl-l-tyrosine (Dmt) in some opioid lead compounds” (Bioorg Med Chem, 2010).

The species named for assay [1] is Rattus norvegicus. Nature of the assay: Ratio of Ki for Sprague-Dawley rat mu opioid receptor to Ki for Sprague-Dawley rat delta opioid receptor.
The target of assay [2] is Delta-type opioid receptor (Rattus norvegicus, UniProt P33533). Put plainly: Displacement of [3H]deltorphin 2 from delta opioid receptor in Sprague-Dawley rat brain P2 synaptosomal membrane. In a few lines:
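Equilibrium incubation 2.5 h at 23 °C. Filtration through glass fibre filters pre-soaked in 0.1% polyethylenimine, then three washes in ice-cold buffered 0.1% BSA. Ki by Cheng–Prusoff.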
On the technique in general: Loss of bound radioactivity is the signal in a displacement assay; it reports binding, not function.

The target of assay [3] is Mu-type opioid receptor (Rattus norvegicus, UniProt P33535). Nature of the assay: Displacement of [3H]DAMGO from mu opioid receptor in Sprague-Dawley rat brain P2 synaptosomal membrane.
Assay [4] addresses T1, Mu-type opioid receptor (Cavia porcellus, UniProt P97266). Put plainly: Agonist activity at mu opioid receptor in Hartley guinea pig small intestine. It counts as functional, tissue-based. In a few lines:
(§1)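 Isolated tissue assay in organ baths with balanced salt solution in physiological buffer, pH 7.5. Delta agonism measured on single mouse vas deferens, mu agonism on myenteric plexus longitudinal muscle strips (2–3 cm) from small intestine of male Hartley guinea pigs. Inhibition of electrically evoked contraction; IC50 (nM) from dose-response curves. DPDPE (MVD) and PL017 (GPI) run as internal standards. Mean ± SE of at least four tissue samples.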

The target of assay [5] is T2, Delta-type opioid receptor (Mus musculus, UniProt P32300). Put plainly: Agonist activity at delta opioid receptor in mouse vas deference. It counts as functional. A digest of the protocol:
as §1

Assay [6] has as its target T2, Delta-type opioid receptor. Put plainly: Antagonist activity at delta opioid receptor in mouse vas deference. As to conditions: read-out: pA2 (converted). It counts as functional. In a few lines:
(§2)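 Organ-bath tissue preparations in physiological buffer, pH 7.5, with electrically evoked contractions. Delta antagonism on mouse vas deferens measured against deltorphin II. Mu antagonism on male Hartley guinea pig ileum myenteric plexus longitudinal muscle measured against endomorphin-2. pA2 derived by the Kosterlitz and Watt method.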

Assay [7] deals with T1, Mu-type opioid receptor. Put plainly: Antagonist activity at mu opioid receptor in Hartley guinea pig small intestine. Format: functional, tissue-based. The settings on record: read-out: pA2 (converted). In a few lines:
as §2

SMILES strings stand for the structures. pIC50, pKi: −log10 of the molar value.

T2 sequence (P32300 whole entry): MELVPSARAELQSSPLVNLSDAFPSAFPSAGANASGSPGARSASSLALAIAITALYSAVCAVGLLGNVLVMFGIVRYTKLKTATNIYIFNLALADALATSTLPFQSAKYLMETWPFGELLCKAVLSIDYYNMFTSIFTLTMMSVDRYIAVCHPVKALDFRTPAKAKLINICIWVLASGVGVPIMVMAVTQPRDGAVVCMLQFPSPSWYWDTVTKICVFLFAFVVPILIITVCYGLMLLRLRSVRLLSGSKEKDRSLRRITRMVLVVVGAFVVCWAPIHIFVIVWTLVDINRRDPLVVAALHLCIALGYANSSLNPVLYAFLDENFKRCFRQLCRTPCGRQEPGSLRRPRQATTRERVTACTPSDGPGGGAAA
T1 sequence (P97266 whole entry): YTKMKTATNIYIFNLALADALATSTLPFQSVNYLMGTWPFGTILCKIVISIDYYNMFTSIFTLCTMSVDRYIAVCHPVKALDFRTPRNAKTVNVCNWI
Chain of Delta-type opioid receptor (Rattus norvegicus, UniProt P33533) (P33533 whole entry): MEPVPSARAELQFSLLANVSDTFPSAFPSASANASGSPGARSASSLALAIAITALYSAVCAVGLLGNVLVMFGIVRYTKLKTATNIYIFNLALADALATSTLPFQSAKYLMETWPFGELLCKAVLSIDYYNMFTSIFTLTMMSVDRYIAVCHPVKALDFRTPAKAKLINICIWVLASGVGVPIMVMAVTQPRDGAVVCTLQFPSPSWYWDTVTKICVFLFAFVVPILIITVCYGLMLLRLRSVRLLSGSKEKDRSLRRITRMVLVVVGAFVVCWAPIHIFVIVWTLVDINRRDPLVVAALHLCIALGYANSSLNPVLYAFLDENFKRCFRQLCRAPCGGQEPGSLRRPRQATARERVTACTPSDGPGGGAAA
Chain of Mu-type opioid receptor (Rattus norvegicus, UniProt P33535) (P33535 whole entry): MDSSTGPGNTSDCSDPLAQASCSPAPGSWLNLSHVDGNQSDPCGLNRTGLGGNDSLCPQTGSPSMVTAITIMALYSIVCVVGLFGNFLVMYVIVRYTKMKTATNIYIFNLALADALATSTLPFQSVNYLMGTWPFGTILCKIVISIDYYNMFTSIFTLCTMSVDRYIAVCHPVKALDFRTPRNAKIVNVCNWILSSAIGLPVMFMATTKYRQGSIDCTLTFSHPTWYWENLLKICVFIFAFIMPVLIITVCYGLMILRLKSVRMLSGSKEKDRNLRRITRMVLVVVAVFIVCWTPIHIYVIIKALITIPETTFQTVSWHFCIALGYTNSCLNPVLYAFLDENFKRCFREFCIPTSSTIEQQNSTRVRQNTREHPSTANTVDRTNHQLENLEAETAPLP

With `N[C@@H](Cc1ccc(O)cc1)C(=O)N1Cc2ccccc2C[C@H]1C(=O)NCc1nc2ccccc2[nH]1`, in assay [1], the Selectivity ratio came to 73. Besides, the pKi in assay [2] is 9.04; in assay [3], 7.17. The pIC50 in assay [4] was 5.38; in assay [5] it was 7.30.
Regarding `N[C@@H](Cc1ccc(O)cc1)C(=O)N1Cc2ccccc2C[C@H]1C(=O)N[C@@H](CC(=O)O)c1nc2ccccc2[nH]1`, the Selectivity ratio in assay [1] is 3860. For the same molecule, the values for the pKi in assay [2] and in assay [3] were 9.75 and 6.17, respectively. For the same molecule, the Kb in assay [6] is 1.41 nM.
As for `Cc1cc(O)cc(C)c1C[C@@H](C(=O)N1Cc2ccccc2C[C@H]1C(=O)O)N(C)C`, the Selectivity ratio in assay [1] is 20600. The Kb in assay [7] is 1580 nM. Moreover, the pKi in assay [2] was 9.93.
With `N[C@@H](Cc1c(F)cc(O)cc1F)C(=O)N1Cc2ccccc2C[C@H]1C(=O)N[C@@H](CC(=O)O)c1nc2ccccc2[nH]1`, the Selectivity ratio in assay [1] came to 1390. The pKi is 9.79 in assay [2] and 6.65 in assay [3]. Also, in assay [6], the Kb is 1.12 nM.
For `CN(C)[C@@H](Cc1c(F)cc(O)cc1F)C(=O)N1Cc2ccccc2C[C@H]1C(N)=O`, the Selectivity ratio in assay [1] stood at 3. Moreover, the pKi in assay [2] is 6.75; in assay [3], 6.22.
As to `CN(C)[C@@H](Cc1ccc(O)cc1)C(=O)N1Cc2ccccc2C[C@H]1C(N)=O`, the Selectivity ratio in assay [1] worked out at 7. For the same molecule, the pKi is 6.70 in assay [2] and 5.84 in assay [3].
The like results for `CN(C)[C@@H](Cc1ccc(O)cc1)C(=O)N1Cc2ccccc2C[C@H]1C(=O)O` were, in that order, 35, 7.46 and 5.91.
On to `N[C@@H](Cc1c(F)cc(O)cc1F)C(=O)N1Cc2ccccc2C[C@H]1C(=O)NCc1nc2ccccc2[nH]1`, for which the Selectivity ratio in assay [1] was 54. In addition, the pKi in assay [2] was 9.00; in assay [3], 7.26. In addition, the figures for the pIC50 in assay [4] and in assay [5] were less than 5.00 and 7.17, respectively.
Take `Cc1cc(O)cc(C)c1C[C@@H](C(=O)N1Cc2ccccc2C[C@H]1C(N)=O)N(C)C`: the Selectivity ratio in assay [1] worked out at 1660. For the same molecule, the values for the Kb in assay [7] and in assay [6] were 501 nM and 0.126 nM, respectively. The values for the pKi in assay [2] and in assay [3] were 9.51 and 6.29, respectively.
With `CN(C)[C@@H](Cc1c(F)cc(O)cc1F)C(=O)N1Cc2ccccc2C[C@H]1C(=O)O`, in assay [1], the Selectivity ratio was 20. The pKi is 7.53 in assay [2] and 6.24 in assay [3].

By pKi is commonly meant −log10 of the Ki, conventionally taken in molar units. By pIC50 is commonly meant the IC50 on a negative log10 scale, so that one unit is a factor of ten. A low value points to a large IC50.
